TAAR1 ag: human TAAR1 agonists, primary screen, Fluo-8 calcium fluorescence, CHO RD-HGA16 cells; Trace amine-associated receptor 1 (Homo sapiens), Q96RJ0; vehicle wells 0%, saturating PEA agonist 100%; activation, % at 3 µM; 360,000 tested, 0.99% active; AID 624467, 2012;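 active = activation above the mean activation of all test compounds in the run plus 3 SD, cut at about 38% in these data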
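System: CHO-derived RD-HGA16 cells with stable Gα16 and human TAAR1 / Times: 17-24 h plating, Fluo-8 75 min 37 °C, 30 min RT / Technique: calcium-sensitive Fluo-8 signal, excitation 470-495, emission 515-575 nm / Measure: % activation relative to PEA EC100 response / Benchmarks: DMSO and PEA EC100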
TAAR1 antag: human TAAR1 antagonists, primary screen, Fluo-8 calcium fluorescence, CHO RD-HGA16 cells. Trace amine-associated receptor 1 (Homo sapiens), Q96RJ0. antagonist. inhibition, % at 3 µM. 360,000 tested, 1.5% active;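 active = inhibition above a per-plate cutoff, the mean inhibition of test compounds on that plate plus 3 SD, cut at about 49% in these data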
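test system = CHO RD-HGA16 cells bearing hTAAR1 | replication = singlicate | controls = DMSO-only wells and EC80 β-PEA-stimulated wells | reagent = EC80 β-phenethylamine stimulus | read-out basis = percent inhibition of PEA-evoked calcium signal, max/basal emission ratio | schedule = seeding 17-24 h prior, 75-min 37 °C, 30-min RT dye loading | signal = kinetic Fluo-8 calcium fluorescence measurement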
MC4R ag barr: MC4R agonists recruiting beta-arrestin, primary screen, cell-based, luminescence, agonist arm of biased-ligand search; U2OS MC4R beta-arrestin complementation; percent of melanotan II response, DMSO zero; Melanocortin receptor 4 (Homo sapiens), P32245; activation, % at 8.9 µM; 360,000 tested, 0.98% active;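 active = activation above a per-plate cutoff, the mean activation of sample wells on that plate plus 3 SD, cut at about 8% in these data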
Beta2AR agonist: beta2AR agonists driving receptor internalization, primary screen, cell-based, FAP fluorogen, flow cytometry; Beta-2 adrenergic receptor (Homo sapiens), P07550; Am2.2-beta2AR cells; response, % (concentration not given with the values); 340,000 tested, 0.43% active; AID 504454, 2011;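 active = response above a set limit, near 3 SD of response in nonfluorescent compounds, cut at about 42% in these data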
MC4R antag cAMP: MC4R antagonists of cAMP signaling, primary screen, cell-based, TR-FRET, antagonist arm of biased-ligand search; Melanocortin receptor 4 (Homo sapiens), P32245; MC4R-expressing cells, MTII-stimulated cAMP, LANCE TR-FRET; inhibition, % at 6.5 µM; 360,000 tested, 0.48% active; AID 540295, 2011;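 active = inhibition above its plate's cutoff, the mean of tested wells on that plate plus 3 SD, cut at about 29% in these data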
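Assay system: human MC4R-expressing U2OS cells; reagent: Melanotan II stimulation of cells; dosing: 6.5 µM single dose; timing: compound 30 min, challenge 1 h, detection 1 h; signal: TR-FRET cAMP assay; replicates: one well per compound, no replicates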
m5-HT2A agonist: mouse Htr2a agonists via beta-arrestin recruitment, primary screen, cell-based, luminescence | activation, % at 7.6 µM | CHO-K1 mHTR2A beta-arrestin complementation; percent of 30 µM serotonin response | 5-hydroxytryptamine receptor 2A (Mus musculus), P35363 | AID 624169, 2012 | 360,000 tested, 0.66% active;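 active = activation above a run cutoff, the mean activation of all tested compounds plus 3 SD, cut at about 14% in these data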
Target sequence (P35363 whole entry, looked up): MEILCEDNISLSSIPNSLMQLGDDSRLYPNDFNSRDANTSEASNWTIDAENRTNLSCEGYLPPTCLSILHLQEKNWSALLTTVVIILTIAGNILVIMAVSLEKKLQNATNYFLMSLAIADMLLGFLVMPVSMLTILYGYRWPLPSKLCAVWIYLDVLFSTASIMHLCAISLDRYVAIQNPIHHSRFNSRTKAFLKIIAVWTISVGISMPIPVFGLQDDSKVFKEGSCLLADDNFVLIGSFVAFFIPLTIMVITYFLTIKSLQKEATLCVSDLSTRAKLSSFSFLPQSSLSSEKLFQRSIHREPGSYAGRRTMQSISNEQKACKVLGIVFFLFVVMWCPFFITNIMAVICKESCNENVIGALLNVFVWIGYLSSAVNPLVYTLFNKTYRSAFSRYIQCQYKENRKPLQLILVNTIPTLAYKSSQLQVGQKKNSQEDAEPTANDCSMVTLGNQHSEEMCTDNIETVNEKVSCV
cAMP nonselect: nonselective cAMP signaling inhibitors, parental cells, counter-screen for MC4R biased antagonist project, cell-based, TR-FRET, U2OS, forskolin, triplicate | shares compounds with MC4R antag cAMP | LANCE TR-FRET | inhibition, % at 6.5 µM | 1,600 tested, 26% active | AID 602193, 2012;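 active = mean inhibition over triplicates above the low-control well mean plus 3 SD, set per campaign, cut at about 13% in these data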;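 also: signal is single emission at 671 nm which falls as cellular cAMP rises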
MC4R cAMP antag: MC4R cAMP antagonists, retest, confirmation, cell-based, TR-FRET | shares compounds with MC4R antag cAMP | MC4R-expressing cells, MTII-stimulated cAMP | 1,600 tested, 27% active | AID 602195, 2012 | inhibition, % at 6.5 µM; in the data active = inhibition above about 29%
Each line names hits and unclear results; the compound was inactive in the other large screens (follow-up assays come after a bar, where shown). Shown are actives, neighbours in structure and some others; about 4.3% of the full set was active somewhere.

O=C(Nc1ccc2c(c1)OCCO2)C1c2ccccc2OCC(=O)N1CCCN1CCOCC1 (centres undefined)	none (no result: MC4R ag barr, Beta2AR agonist, MC4R antag cAMP)
Cc1[nH]c(C)c(C(=O)/C=C/c2ccc([N+](=O)[O-])cc2)c1C	MC4R antag cAMP 31 | cAMP nonselect inactive | MC4R cAMP antag 31
O=C(NCc1ccncc1)[C@@H]1CCCN1C(=O)[C@H]1CCCN1C(=O)c1ccccc1	none (no result: MC4R ag barr, Beta2AR agonist, MC4R antag cAMP)
CCOc1ccc(C2Nc3ccccc3NC3=C2C(=O)CC(C)(C)C3)cc1OC (centres undefined)	none
CC(OC(=O)c1ccc(S(C)(=O)=O)c([N+](=O)[O-])c1)C(=O)NC1C2CC3CC(C2)CC1C3 (centres undefined)	MC4R antag cAMP 29 (no result: Beta2AR agonist) | cAMP nonselect inactive | MC4R cAMP antag inactive
O=C(CCl)c1ccc2c(c1)CCN2C(=O)C1CCCCC1	MC4R antag cAMP 30 | cAMP nonselect inactive | MC4R cAMP antag inactive
CC(=O)CC1c2ccccc2C=C(c2ccsc2)N1c1ccc(-c2cccs2)cc1 (centres undefined)	none (no result: MC4R ag barr, Beta2AR agonist, MC4R antag cAMP)
COc1ccc(-c2cc(C(=O)OCC(=O)N3CCCCC3)c3ccccc3n2)cc1OC	TAAR1 antag 71, MC4R antag cAMP 37 | cAMP nonselect inactive | MC4R cAMP antag inactive
C#CCOCCOCCOCCNc1nc(N2CCN(C(=O)CCCCCCCCCCNC(=O)[C@H](CCCCN)n3cc(C[C@@H](C)CC)nn3)CC2)nc(N2CCN(C(=O)CCCCCCCCCCNC(=O)[C@H](CCCCN)n3cc(C[C@@H](C)CC)nn3)CC2)n1	Beta2AR agonist 42.1, MC4R antag cAMP 75.4 (no result: TAAR1 ag, TAAR1 antag) | cAMP nonselect 34.1 | MC4R cAMP antag 83.6
CCN1CCN(C(c2cccs2)C(C)NS(=O)(=O)c2ccc(C)cc2)CC1 (centres undefined)	MC4R antag cAMP 30 | cAMP nonselect inactive | MC4R cAMP antag inactive
CCOC(=O)C1=CCCN(S(=O)(=O)c2ccc(C)cc2)C1	none (no result: MC4R ag barr, Beta2AR agonist, MC4R antag cAMP)
CCCCOc1ccccc1C1NC(=O)CCC1[N+](=O)[O-] (centres undefined)	none
O=C1NC(=O)/C(=C\c2ccccc2OCc2ccccc2)S1	MC4R antag cAMP 39 | cAMP nonselect inactive | MC4R cAMP antag inactive
O=C(OCCN1CCCCC1)c1ccccc1Br	MC4R antag cAMP 30 | cAMP nonselect inactive | MC4R cAMP antag inactive
CC(=O)c1sc(-c2ccccc2)cc1NS(=O)(=O)c1ccccc1	none
COc1ccc(C(=O)Oc2c(CN3CCOCC3)cc(Cl)c3cccnc23)cc1	none
CCN(Cc1ccncc1)Cc1cn[nH]c1-c1ccc(OC)cc1F	none
CCN(CC)S(=O)(=O)c1ccc(OC)c(NC(=O)COc2ccc3c(C)cc(=O)oc3c2)c1	MC4R antag cAMP 114 | cAMP nonselect 96 | MC4R cAMP antag 168
CC(C)Nc1nc(Cl)nc(N(C#N)CN2C(=O)c3ccccc3C2=O)n1	none
Cc1ccc(S(=O)(=O)NCC(=O)OCc2nnc(-c3ccccc3)o2)cc1	MC4R antag cAMP 30 | cAMP nonselect inactive | MC4R cAMP antag inactive
COc1c(Cl)cnn(-c2ccc(C)cc2)c1=O	MC4R antag cAMP 34.1 | cAMP nonselect inactive | MC4R cAMP antag inactive
COC(=O)Cn1c(CN2CCN(c3ccc(F)cc3)CC2)nc2c1c(=O)n(C)c(=O)n2C	MC4R antag cAMP 29 (no result: TAAR1 ag, TAAR1 antag) | cAMP nonselect inactive | MC4R cAMP antag inactive
Cc1cccc(NC(=O)C2CC(=O)NC(Nc3nc4ccccc4s3)=N2)c1 (centres undefined)	none (no result: MC4R ag barr, Beta2AR agonist, MC4R antag cAMP, m5-HT2A agonist)
CSc1ccccc1C(=O)Nc1c(C)cccc1C	MC4R antag cAMP 32 | cAMP nonselect inactive | MC4R cAMP antag inactive
O=c1cc(-c2ccccc2Cl)oc2c(NS(=O)(=O)c3cc(Cl)cc(Cl)c3O)ccc(O)c12	none (no result: TAAR1 ag, TAAR1 antag)
COc1ccc(OC)c2[nH]c(=O)c(CCNS(=O)(=O)c3ccc(F)cc3)cc12	MC4R antag cAMP 33 | cAMP nonselect inactive | MC4R cAMP antag inactive
Cc1cc2oc(C(=O)N(Cc3ccccc3)C3CCS(=O)(=O)C3)cc(=O)c2cc1Cl (centres undefined)	MC4R antag cAMP 30 | cAMP nonselect inactive | MC4R cAMP antag inactive
O=c1c2ccccc2nnn1Cc1ccco1	none (no result: MC4R ag barr, Beta2AR agonist, MC4R antag cAMP, m5-HT2A agonist)
O=S(=O)(c1ccccc1)N1CCN(c2nnc(-c3ccccc3)c3ccccc23)CC1	MC4R antag cAMP 30 | cAMP nonselect inactive | MC4R cAMP antag inactive
Cc1cc(NC(=O)c2cc(-c3ccc(O)cc3)on2)no1	none
COc1cc2c(=O)n(CCCC(=O)NCC3CCCO3)c(=O)n(CC(=O)c3ccc(F)cc3)c2cc1OC (centres undefined)	MC4R antag cAMP 30 | cAMP nonselect inactive | MC4R cAMP antag inactive
Cc1ccc(S(=O)(=O)C=CS(=O)(=O)c2ccc(C)cc2)cc1	TAAR1 antag 50, MC4R antag cAMP 42 (no result: Beta2AR agonist) | cAMP nonselect inactive | MC4R cAMP antag inactive
C#CC(=O)N(c1ccc(OC)cc1OC)C(C(=O)NC1CCCC1)c1cccs1 (centres undefined)	MC4R ag barr 9.0, MC4R antag cAMP 43 | cAMP nonselect inactive | MC4R cAMP antag 42
CNC(=O)COc1ccc(S(=O)(=O)Nc2ccc(C)cc2)cc1	none
COC(=O)c1ccc2nc(-c3ccc(C)cc3)c(Cc3ccccc3)n2c1	none (no result: MC4R ag barr, Beta2AR agonist, MC4R antag cAMP, m5-HT2A agonist)
Cc1cc(C)nc(NS(=O)(=O)c2ccc(NC(=O)CSc3nc(-c4ccccc4)c(C#N)c(=O)[nH]3)cc2)n1	MC4R antag cAMP 36 | cAMP nonselect 17 | MC4R cAMP antag inactive
COc1ccc(NC(=O)N2CCN(c3nc4ccccc4n3C(C)C)CC2)cc1	MC4R antag cAMP 30 | cAMP nonselect inactive | MC4R cAMP antag inactive
Cc1ccc(C(=O)NC(C)c2ccc(F)cc2)cc1 (centres undefined)	none
O=C(OCC(=O)N1CCCC1=O)c1nc(Cl)c(Cl)c(Cl)c1Cl	MC4R antag cAMP 29 | cAMP nonselect 23 | MC4R cAMP antag 47
CCCC(=O)N1CCCC1(C)C(=O)Nc1ccc2cn[nH]c2c1 (centres undefined)	none (no result: Beta2AR agonist)
S=c1[nH]c2ccccc2n2c(=S)[nH]nc12	MC4R antag cAMP 31 | cAMP nonselect 46 | MC4R cAMP antag 74
c1ccc(-c2nnc(OCc3cccnc3)c3ccccc23)cc1	MC4R antag cAMP 29 | cAMP nonselect inactive | MC4R cAMP antag inactive
Cc1ccccc1S(=O)(=O)NC(=O)C1(C)CCN1C(=O)CCc1cccs1 (centres undefined)	none (no result: Beta2AR agonist)
O=C(O)C1CCCCC1C(=O)NCc1ccc(F)cc1 (centres undefined)	none

Screening data: PubChem BioAssay, several laboratories
